Measurements reported in the EternaBench riboswitch data.

Key:
MS2 coat protein [1] = assay: apparent Kd, MS2 coat protein; higher = weaker binding; RNA-MaP array; theophylline 2 mM where present
Outline: (§1)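 Apparent Kd: the median of filtered binding-curve fits from single clusters. Designs were transcribed on Illumina sequencing-chip clusters by stalled E. coli RNA polymerase and titrated with SNAP-549-labelled MS2 coat protein from 0.7 or 1.5 nM, doubling to 3 µM, in 100 mM Tris-HCl pH 7.5, 80 mM KCl, 4 mM MgCl2, BSA, DTT, yeast tRNA and Tween-20. Each series ran without and then with constant ligand, and green signal was normalised to red-channel RNA signal and control-cluster median Fmax.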

MS2 coat protein [2] = assay: apparent Kd, MS2 coat protein; higher = weaker binding; RNA-MaP array; tryptophan 2.4 mM where present
Outline: as §1

[3] = designed as: ON switch for theophylline, no ligand
[4] = ligand present: theophylline, designed as: ON switch for theophylline
[5] = designed as: OFF switch for theophylline, no ligand
[6] = ligand present: theophylline, designed as: OFF switch for theophylline
[7] = designed as: ON switch for tryptophan, no ligand
[8] = ligand present: tryptophan, designed as: ON switch for tryptophan
[9] = designed as: OFF switch for tryptophan, no ligand
[10] = ligand present: tryptophan, designed as: OFF switch for tryptophan

Sequence: ACGACGCAUAGUGAUACCAGCACAACAUGAGGAUCACCCAUGUCACUUAUGUAGUAAUAAUGCCCUUGGCAGCACUAUGCGUCAG
- apparent Kd (MS2 coat protein [1]; [3]): 55.2 nM
- apparent Kd (MS2 coat protein [1]; [4]): 65.6 nM

Sequence: ACAUGAGGAUCACCCAUGUGCCGAGUUGAUACCAGACCCGCACUAGUCCCUUGGCAGCAACUACGUGUGGGACACCCAUGUUAAG
- apparent Kd (MS2 coat protein [1]; [5]): 54.4 nM
- apparent Kd (MS2 coat protein [1]; [6]): 71.3 nM

Sequence: GAACAUGAGGAUCACCCAUGUAAAACAGAUACCAGUGAUAUAAUACACCCUUGGCAGCUGAAGCUGAAUAAUAAUUCCCUCAAGC
- apparent Kd (MS2 coat protein [1]; [3]): 14.8 nM
- apparent Kd (MS2 coat protein [1]; [4]): 16.4 nM

Sequence: AUGUCGUUGAAUAUAGCGGCUUGGAGUGAUACCAGUAUGAUCCAAUACCCUUGGCAGCAUAACAUGAGGAUCACCCAUGUUCCAG
- apparent Kd (MS2 coat protein [1]; [3]): 21.3 nM
- apparent Kd (MS2 coat protein [1]; [4]): 31.6 nM

Sequence: AGUACUCGAACGGAUACCAGCCGGACAUGAGGAUCACCCAUGUCCUACCUAUGUUCGGUUGGCCCUUGGCAGCCGUUCGUGUACA
- apparent Kd (MS2 coat protein [1]; [3]): 215 nM
- apparent Kd (MS2 coat protein [1]; [4]): 51 nM

Sequence: CGGUUUGUGAUGGAUACCAGCAGAGUGAAUGUUUAUCCUGACAUGAGGAUCACCCAUGUGUGCCCUUGGCAGCUGUUGUGGGCUG
- apparent Kd (MS2 coat protein [1]; [5]): 63.5 nM
- apparent Kd (MS2 coat protein [1]; [6]): 89.4 nM

Sequence: AGUGUUGUAACUGAUACCAGACCUUUGCUUAUACAUGAGGAUCACCCAUGUAAAAUGGCGGUCCCUUGGCAGCAGAGAAGACGCA
- apparent Kd (MS2 coat protein [1]; [3]): 40.1 nM
- apparent Kd (MS2 coat protein [1]; [4]): 12.2 nM

Sequence: AAAUAAAUCACAUGAGGAUCACCCAUGGAUACCAGGCCUGGAAACAGCCCUUGGCAGCCACAUGAGGAUCACCCAUGUGCUAAAU
- apparent Kd (MS2 coat protein [1]; [5]): 190 nM
- apparent Kd (MS2 coat protein [1]; [6]): 198 nM

Sequence: ACCUACACGGAAACGUGUAGAAGUAAUGAUACCAGCAUGGAAACAUGCCCUUGGCAGCGUUACAUGAGGAUCACCCAUGUAUGUU
- apparent Kd (MS2 coat protein [1]; [5]): 14.8 nM
- apparent Kd (MS2 coat protein [1]; [6]): 32.4 nM

Sequence: AUGUCAUUGGUGUAGCUGUGAAGUGGCGAUACCAGCGUGGAAACACGCCCUUGGCAGCGCCAAAACAUGAGGAUCACCCAUGUUA
- apparent Kd (MS2 coat protein [1]; [5]): 22.3 nM
- apparent Kd (MS2 coat protein [1]; [6]): 156 nM

Sequence: AGCACACAUCCUGAUACCAGAGACAUGAGGAUCACCCAUGUCCGAUCGUCCUGCCUCAGACUCCCUUGGCAGCAGGAUGUGUGCU
- apparent Kd (MS2 coat protein [1]; [5]): 13.1 nM
- apparent Kd (MS2 coat protein [1]; [6]): 32.4 nM

Sequence: UAUAAAAUAACAGAUACCAGCGUGUUAUAAAACAUGAGGAUCACCCAUGUAGUGAUCAAGCGCCCUUGGCAGCUGGUAUUUUAUA
- apparent Kd (MS2 coat protein [1]; [3]): 101 nM
- apparent Kd (MS2 coat protein [1]; [4]): 126 nM

Sequence: CCUAUGACAUGAGGAUCACCCAUGUUGGAUACCAGCGCAUGAGGACGCCCUUGGCAGCCAAUGAACAUGAGGAUACAUGAGGAUC
- apparent Kd (MS2 coat protein [1]; [3]): 44.5 nM
- apparent Kd (MS2 coat protein [1]; [4]): 185 nM

Sequence: UAUAACAUGAGGAUCACCCAUGUAAGUGAUACCAGAUAAAUAAUAGUCCCUUGGCAGCAUAUUGGGAAAGUGUAUAAUAUAUAUU
- apparent Kd (MS2 coat protein [1]; [3]): 52.2 nM
- apparent Kd (MS2 coat protein [1]; [4]): 57 nM

Sequence: CUGCCAUGCAGAGAUACCAGUGAGCUCAAAACAUGAGGAUCACCCAUGUAAAUUGCCGAUCACCCUUGGCAGCUCUGCAUGGCAG
- apparent Kd (MS2 coat protein [1]; [3]): 9.78 nM
- apparent Kd (MS2 coat protein [1]; [4]): 7.84 nM

Sequence: AGCGACAUGCGUGAUACCAGCUACAUGAGGAUCACCCAUGUAAGUAGGAAACUACUGUGUAGCCCUUGGCAGCACAGUGCAUGUC
- apparent Kd (MS2 coat protein [1]; [5]): 9.48 nM
- apparent Kd (MS2 coat protein [1]; [6]): 26.6 nM

Sequence: UGUUUUGUGAUGGAUACCAGCAGAGAAAACGUUUAUCCUAACAUGAGGAUCACCCAUGUAUGCCCUUGGCAGCUGUUGUGGGAUA
- apparent Kd (MS2 coat protein [1]; [5]): 29.7 nM
- apparent Kd (MS2 coat protein [1]; [6]): 34.1 nM

Sequence: AAUUGGGUUGGUGAGGUGGUUGGAGGCGAUACCAGCGUGGAAACACGCCCUUGGCAGCGCCAGGACAUGAGGAUCACCCAUGUUC
- apparent Kd (MS2 coat protein [1]; [5]): 22.7 nM
- apparent Kd (MS2 coat protein [1]; [6]): 35.2 nM

Sequence: CAAUAUAUAGCGGCCGCCACUUACUCAUGAGGUAACAACAUGAGGAUCACCCAUGUUUGAGGAUCAAGGACCGGGCUAUAUAUUG
- apparent Kd (MS2 coat protein [2]; [7]): 27.1 nM
- apparent Kd (MS2 coat protein [2]; [8]): 19.9 nM

Sequence: AUCAUAAUAGACUCGUUAGAUUAUAUGGAACGAGGACCGGUACGGCCGCCACUCGUGAUGUACAUGAGGAUCACCCAUGUUAGCU
- apparent Kd (MS2 coat protein [2]; [7]): 14.7 nM
- apparent Kd (MS2 coat protein [2]; [8]): 15.2 nM

Sequence: AGCAUCUAGUCGGCCGCCACUCUUAUUACAUGAGGAUCACCCAUGUUUAAUUCAUGGUUAUAUUUGAGGACCGGGACAUUUGCAU
- apparent Kd (MS2 coat protein [2]; [9]): 61.7 nM
- apparent Kd (MS2 coat protein [2]; [10]): 55.8 nM

Sequence: UAUAUAUAUCACGAACUGUGGUGUAUGUCUCGAGGACCGGUACGGCCGCCACUCGCGCGGCCUCACAUGAGGAUCACCCAUGUUG
- apparent Kd (MS2 coat protein [2]; [9]): 44.6 nM
- apparent Kd (MS2 coat protein [2]; [10]): 46 nM
